This is a sample that favours compounds with a hit; in the whole collection about 6.3% have one here.
PostGolgi ctrl: inhibits growth of the yeast control strain. efflux-deficient yeast background strain, growth absorbance A615, 16 h. inhibition, % at 10 µM. 98,000 tested, 5% active
PostGolgi yeast: growth inhibition of a yeast mutant, post-Golgi transport screen. post-Golgi transport phenotypic cell assay. inhibition, % at 10 µM. 98,000 tested, 0.9% active. AID 739;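 further: yeast cells grown in 1536-well plates; yeast grown about 18 h at 30C before absorbance read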
Ecoli WT expand: E. coli BW25113 growth inhibition, expanded screen. OD600 absorbance. growth inhibition, % at 100 µM. 98,000 tested, 0.15% active. AID 710;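 active means growth inhibition above about 50% at one test dose, limit read from the data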;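 further: growth measured after 20 h incubation at 37 °C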
Ecoli tolC: E. coli tolC mutant growth inhibition; E. coli BW25113 tolC mutant growth, OD615; AID 573; 65,000 tested, 2.2% active; growth inhibition, % at 10 µM (by protocol);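 active means growth inhibition at or above a cutoff equal to the mean over every tested compound plus 3 SD, cut at about 60% in these data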;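 further: growth measured after 20 h incubation at 37 °C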
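Signal: optical density read at 615 nm; Assay system: E. coli ΔtolC::kan strain BW25113; Times: 20 h incubation with compound, 37 °C; Dosing: 10 µM final, single dose.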
* hit, by the source's call; · = no result given. Unless noted, no stated cut-off is given here; in the data, active means inhibition above about 30%; inactive means the rest.

SMILES	PostGolgi ctrl	PostGolgi yeast	Ecoli WT expand	Ecoli tolC
CCC(C)N(C(=O)Cn1nnc2ccccc21)C(C(=O)Nc1ccc(F)cc1)c1cccc(OC)c1 (stereo unspecified)	9	10	-11	·
COCCOC(=O)c1c(C)n(C)c2ccc(OC(=O)c3ccco3)cc12	10	-6	-3	·
COc1ccc(NC(=O)CN2CCOCC2)cc1	3	12	3	·
O=C1CS/C(=N\C(=O)N2c3ccccc3Sc3ccccc32)N1	1	-9	-2	36
Cc1ccc(-c2nc3ccccc3[nH]2)cc1NC(=O)/C=C/c1ccco1	-5	-9	-10	·
CCC(=O)N1CCN(c2nc(-c3ccccc3)c3c(c2C#N)CCCC3)CC1	24	0	-7	53
CCOC(=O)C1=C(C)NC(C)=C(C(=O)OCC)C1c1sccc1C	38*	-7	8	·
COc1ccc(NS(=O)(=O)c2ccc3c(c2)CCC(=O)N3)c(OC)c1	3	4	-6	-12
Cc1ccc(-c2noc(CCC(=O)N(C)c3ccccc3C)n2)cc1	20	0	1	11
O=C1CC(SC(=Nc2ccccc2)Nc2ccccc2)C(=O)N1c1cccc(Cl)c1 (stereo unspecified)	33*	5	-9	·
COc1ccc2c(c1)c(C(C)=O)c(C)n2-c1ccccc1	22	0	1	·
COc1ccc(-c2cc(-c3ccccc3O)[nH]n2)cc1	11	-5	17	·
Cc1cc(C)n(Cc2ccccc2Cl)n1	9	0	9	-12
Cc1ccccc1Nc1nc(N)nc(CSc2nc3ccccc3c(=O)n2CCCO)n1	5	-6	0	16
Cc1ccc(Cl)cc1N1CCN(C(=O)c2cc3c(=O)n(C)c4ccccc4c3n2C)CC1	45*	-8	-3	17
Brc1ccc(CSc2nnc(-c3cnccn3)n2Cc2ccco2)cc1	38*	7	-6	64*
COc1cccc(-c2nc(NC(C)C)c3ccccc3n2)c1O	75*	-5	-13	24
N/C(Cc1cccs1)=N\OC(=O)COc1ccc(Cl)cc1Cl	1	-1	1	·
COC(=O)C1=C(C)NC(=O)CC1c1cc2c(cc1Br)OCO2 (stereo unspecified)	4	-6	7	7
Cc1ccc(C)c(CN2C(=O)C3CCCN3c3ccc(S(=O)(=O)N4CCOCC4)cc32)c1 (stereo unspecified)	1	13	-3	·
Nc1nc(-c2ccc(Br)s2)c(Br)s1	51*	-1	0	20
C=CCn1c(SCC(=O)Nc2ccc3c(c2)OCO3)nnc1-c1cc(Br)ccc1O	14	0	-3	74*
COc1cccc(-n2nnnc2SCC(=O)NC2CCCC2)c1	9	-2	7	·
CCOC(=O)C1CCN(CC(O)COc2ccc(C(C)(C)CC)cc2)CC1 (stereo unspecified)	79*	87*	21	36
CS(=O)(=O)N(CC(=O)Nc1ccccc1Sc1ccccc1)c1ccc(F)cc1	54*	-2	-18	·
SMILES	PostGolgi ctrl	PostGolgi yeast	Ecoli WT expand	Ecoli tolC
O=C(OCc1ccc2c(c1)OCO2)c1cccc(S(=O)(=O)N2CCCCC2)c1	38*	-5	-15	·
O=C(COC(=O)c1cc(S(=O)(=O)N2CCOCC2)ccc1O)NCCc1ccccc1	-5	4	3	·
C=CCN1C(=Nc2cccnc2)SCC1(O)c1ccc(C)cc1 (stereo unspecified)	43*	6	3	37
CC(=O)Nc1cccc(NC(=O)C2CC(=O)N(c3ccc(C)cc3)C2)c1 (stereo unspecified)	10	-3	1	-5
O=C(NNC(=S)NC(=O)c1cccnc1)c1ccccc1	-7	-9	53*	·
O=C(CN1CCN(c2ncccn2)CC1)N1CCN(C(c2ccccc2)c2ccccc2)CC1	·	·	·	52
CN(C)CCNC(=O)Cn1nc(C(F)F)cc1C1CC1	32*	-3	3	-7
COc1ccc(-c2cc(-c3c(O)c(OC)c4occc4c3OC)[nH]n2)cc1OC	15	2	6	43
O=C(Nc1ccc(Br)cc1Cl)Nn1cnnc1	34*	3	7	-8
CC1Cc2cc(-c3csc(NC(=O)Cc4cccs4)n3)ccc2N1S(C)(=O)=O (stereo unspecified)	25	-28	-13	63*
COc1ccc(C(=O)Nc2nnc(C(F)(F)F)s2)cc1	42*	-3	-16	11
Cc1ccc(S(=O)(=O)CC#CCOC(=O)c2ccc([N+](=O)[O-])cc2)cc1	-1	4	14	·
CCN(CC)c1ccc(C(=O)Nc2cccc(F)c2)cc1	10	-3	-4	62*
Clc1ccc(-n2nnnc2-c2ccccc2)cc1	8	17	4	5
CCOC(=O)c1c(C)n(C)c2ccc(OC(=O)c3ccoc3)cc12	32*	7	-10	-4
CC1=[N+]([O-])C(C)(C)CC(C)(C)c2ccccc21	30*	5	4	-23
COCCOC(=O)C1=C(C)NC2=C(C(=O)CCC2)C1c1cc2c(cc1Br)OCO2 (stereo unspecified)	6	0	-14	-18
COc1cccc(-c2nc(N3CCCCC3)c3ccccc3n2)c1O	·	·	·	8
CCOC(=O)c1c(N)sc2c1CCC(C)C2 (stereo unspecified)	12	8	18	9
CC(NC(=O)C1CCCCC1)C(=O)NC1=NCCS1 (stereo unspecified)	10	1	10	·
C=CCSc1n[nH]c(-c2ccc(OCCC)cc2)n1	0	-9	21	33
CCOC(=O)N/N=C(/C)c1ccc([N+](=O)[O-])o1	2	-3	51*	·
C=CCc1ccc(OCCCCCN2CCOCC2)c(OC)c1	20	22	0	1
CC(NC(=O)CSc1nnc(CC(=O)Nc2ccc(Cl)c(Cl)c2)n1C)c1ccccc1 (stereo unspecified)	9	-5	0	·
COc1ccc2cc(CCNC(=O)c3ccc(Br)o3)c(=O)[nH]c2c1	99*	13	-1	42
SMILES	PostGolgi ctrl	PostGolgi yeast	Ecoli WT expand	Ecoli tolC
COc1cnc(-c2ccccn2)nc1Oc1ccccc1Cl	8	-14	6	·
O=c1c2ccccc2n(Cc2ccc(F)cc2)c(=O)n1C1CCCC1	14	9	-11	76*
COCCNC(=O)C(c1ccc(F)cc1)N(CC1CCCO1)C(=O)CCC(=O)Nc1ccccn1 (stereo unspecified)	1	31*	-1	-9
COc1ccc(/C=N/NC(=O)c2cc(-c3ccccc3OC)nc3ccccc23)cc1COC(C)=O	5	0	-4	·
CCc1c(O)nc(SCc2ccccc2)n(C(C)CC)c1=O (stereo unspecified)	26	-6	8	70*
Cc1sc(NC(=O)c2ccco2)nc1-c1ccccc1	21	4	8	·
Cc1cccc(C)c1OCC(O)CN1CCC(CN2C(=O)c3cccc4cccc(c34)C2=O)CC1 (stereo unspecified)	-4	3	-5	·
Cc1oc2c(CN3CCCC3)c(O)ccc2c(=O)c1-c1ccc(Br)cc1	-3	10	1	77*
CCN(CCCNC(=O)COc1cc(=O)n(CC)c2ccccc12)Cc1ccccc1	38*	-8	-3	16
CCCOc1ccc(C(=O)c2nc3c(n2O)CCCC3)cc1	5	0	4	1
O=C1C2C3CCC(C3NCc3ccccc3)C2C(=O)N1Cc1ccccc1 (stereo unspecified)	21	-8	0	·
Cc1cc(C)n(CC(O)Cn2c3ccc(Cl)cc3c3cc(Cl)ccc32)c(=O)n1 (stereo unspecified)	99*	99*	-11	·
COc1ccc(OC)c(-n2c(SCC(=O)N3CCc4ccccc43)nc3c(c2=O)SCC3)c1	41*	9	-15	2
Cc1[nH]c(-c2ccc3c(c2)OCO3)nc1C(=O)O	31*	-2	-14	·

From PubChem
